Experimental findings from ChEMBL document CHEMBL2311422, “Studies on synthesis, stability, release and pharmacodynamic profile of a novel diacerein-thymol prodrug” (Bioorg Med Chem Lett, 2013) are described below.

Series [1] is described as follows: n-octanol-phosphate buffer distribution coefficient, log P of the compound at pH 7.4. The class given is physicochemical. The essentials:
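Shake-flask partitioning between n-octanol and phosphate buffer pH 7.4, with UV spectrophotometric quantification.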

In series [2] the test system is Rattus norvegicus. Put plainly: Antiinflammatory activity in Wistar rat assessed as inhibition of FCA-induced paw edema at 5 mg/kg, po administered on days 13 post FCA-challenge measured up to days 28 relative to control. The class given is functional. The gist of the method:
(§1)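 Male Wistar rats (200–250 g), n = 6 per group. Complete Freund's adjuvant, 0.1 ml, injected sub-plantar into left hind paw on day 1. Oral dosing as 0.25% sodium CMC suspension, days 13–28. Body weight, joint diameter (digital vernier caliper) and paw volume (plethysmometer) recorded on days 0, 3, 7, 12, 15, 19, 21 and 28. Edema inhibition = 1 − (Vt/Vc) × 100, using mean relative paw-volume change versus arthritic controls. Mean ± SEM; two-way ANOVA with Bonferroni post test.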

The test system of series [3] is Rattus norvegicus. Put plainly: Gastrointestinal toxicity against fasted Wistar rat assessed as ulcer index at 50 mg/kg, po (reference value: 1.78 +/- 0.6). The class given is organism-based. More on the design: dose 50 mg/kg, route oral. Conditions: in vivo.
Series [4] has as its system Rattus norvegicus. Description: Antiarthritic activity against FCA-induced arthritis in Wistar rat assessed as reduction in joint diameter at 5 mg/kg, po administered from day 13 post FCA-challenge measured from day 15 to day 28 relative to control. Format: functional, organism-based. More on the design: dose 5 mg/kg. The essentials: as §1
The subject of series [5] is Rattus norvegicus. Description: Antiarthritic activity in Wistar rat assessed as inhibition of FCA-induced subcutaneous inflammation of tibio-torsal joint at 5 mg/kg, po administered on day 13 post FCA-challenge measured on day 28 by hematoxylin and eosin staining method relative to control. The class given is functional, organism-based. Further details: dose 5 mg/kg. The essentials: (§2)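 Male Wistar rats, arthritis induced by sub-plantar FCA and oral dosing on days 13–28. Animals sacrificed on day 28. Ankle joints fixed 24 h in 10% buffered formalin, decalcified in 5% formic acid, paraffin-embedded and sectioned at 5 μm. H&E-stained sections read by light microscopy for synovial hyperplasia, pannus, joint-space destruction, inflammatory cell infiltration and synovitis.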

In series [6] the test system is Rattus norvegicus. Description: Antiarthritic activity against FCA-induced arthritis in Wistar rat assessed as increase in body weight at 5 mg/kg, po administered from day 13 post FCA-challenge measured after 28 days relative to control. The class given is functional, organism-based. Further details: dose 5 mg/kg. The gist of the method: as §1
Series [7] deals with Rattus norvegicus. Description: Gastrointestinal toxicity against fasted Wistar rat assessed as ulcer index at 20.4 mg/kg, po (reference value: 1.78 +/- 0.6). Further details: dose 20.4 mg/kg, route oral. The class given is organism-based. Conditions: in vivo.
Series [8] concerns Rattus norvegicus. Description: Antiinflammatory activity in Wistar rat assessed as inhibition of FCA-induced paw edema at 2.04 mg/kg, po administered on days 13 post FCA-challenge measured up to days 28 relative to control. Format: functional. The essentials:
as §1

Series [9] concerns Rattus norvegicus. Description: Antiarthritic activity against FCA-induced arthritis in Wistar rat assessed as increase in body weight at 2.04 mg/kg, po administered from day 13 post FCA-challenge measured after 28 days relative to control. The class given is functional, organism-based. More on the design: dose 2.04 mg/kg. The essentials: as §1
Series [10] deals with Rattus norvegicus. Put plainly: Antiarthritic activity in Wistar rat assessed as inhibition of FCA-induced subcutaneous inflammation of tibio-torsal joint at 2.04 mg/kg, po administered on day 13 post FCA-challenge measured on day 28 by hematoxylin and eosin staining method relative to control. Format: functional, organism-based. More on the design: dose 2.04 mg/kg. The essentials:
as §2

Series [11] concerns Rattus norvegicus. Put plainly: Antiarthritic activity against FCA-induced arthritis in Wistar rat assessed as reduction in joint diameter at 2.04 mg/kg, po administered from day 13 post FCA-challenge measured up to day 28 relative to control. The class given is functional, organism-based. Further details: dose 2.04 mg/kg. The essentials:
as §1

Series [12] in a line: Prodrug conversion in phosphate buffer assessed as diacerein released after 30 mins at pH 7.4. Format: physicochemical. Conditions: pH 7.4, 0.5 h. The gist of the method: (§3)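 Same procedure in phosphate buffer pH 7.4 at 37 °C, followed over 4.5 h. UV read at 230 nm (prodrug remaining) and 258 nm (diacerein released). First-order rate constants taken from plots; mean K and SD from three readings, with half-life derived from these.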

In series [13] the test system is Rattus norvegicus. Description: Antiarthritic activity in Wistar rat assessed as inhibition of FCA-induced mononuclear cell infiltration in synovial tissue of tibio-torsal joint at 6.8 mg/kg, po administered on day 13 post FCA-challenge measured on day 28 by hematoxylin and eosin staining method relative to control. The class given is functional, organism-based. Further details: dose 6.8 mg/kg. The gist of the method:
as §2

For series [14], the system named is Rattus norvegicus. Put plainly: Antiarthritic activity against FCA-induced arthritis in Wistar rat assessed as reduction in joint diameter at 6.8 mg/kg, po administered from day 13 post FCA-challenge measured up to day 28 relative to control. Format: functional, organism-based. Further details: dose 6.8 mg/kg. The essentials:
as §1

Series [15] deals with Rattus norvegicus. Description: Antiinflammatory activity in Wistar rat assessed as inhibition of FCA-induced paw edema at 6.8 mg/kg, po administered on days 13 post FCA-challenge measured up to days 28 relative to control. Format: functional. The gist of the method: as §1
Series [16] is described as follows: Chemical stability in HCl buffer up to 3 hrs at pH 1.2. Format: physicochemical. Conditions: pH 1.2, 3 h. The gist of the method: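 10 mg prodrug in 100 ml HCl buffer pH 1.2, held at 37 ± 1 °C with occasional stirring. 5 ml aliquots withdrawn over 0–180 min, each replaced with fresh buffer. Samples read directly by UV at 232 nm (intact prodrug) and 259 nm (released diacerein). Triplicate runs.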

The nature of series [17]: Half life in phosphate buffer at pH 7.4. Format: physicochemical. The essentials: as §3
A short description of series [18]: Chemical stability in HCl buffer over 3 hrs at pH 1.2. Conditions: pH 1.2, 3 h.
Series [19] deals with Rattus norvegicus. Put plainly: Gastrointestinal toxicity against fasted Wistar rat assessed as ulcer index at 68 mg/kg, po (reference value: 1.78 +/- 0.6). The class given is organism-based. More on the design: dose 68 mg/kg, route oral. Conditions: in vivo.
The subject of series [20] is Rattus norvegicus. Put plainly: Antiarthritic activity against FCA-induced arthritis in Wistar rat assessed as increase in body weight at 6.8 mg/kg, po administered from day 13 post FCA-challenge measured after 28 days relative to control. The class given is functional, organism-based. More on the design: dose 6.8 mg/kg. The gist of the method: as §1
A short description of series [21]: Half life in Wistar rat small intestine homogenate. The class given is ADME, tissue-based. The gist of the method: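 Small intestine from an ether-anaesthetized male Wistar rat, homogenized with its contents and diluted to half with phosphate buffer pH 7.4. Prodrug stock 0.8 ml plus homogenate 0.2 ml, 37 °C for 4.5 h. Centrifuged and filtered, then UV read at 230 nm (prodrug) and 258 nm (diacerein) against phosphate buffer blank. First-order K averaged over three readings.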

The subject of the next series is Stomach. Put plainly: Metabolic stability in Wistar rat stomach homogenate over 4.5 hrs. The class given is ADME, tissue-based. Conditions: tissue homogenate. The gist of the method: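 Rat stomach homogenized with its contents and diluted to half with HCl buffer pH 1.2. Prodrug stock 100 μg/ml in HCl buffer; 0.8 ml stock plus 0.2 ml homogenate incubated at 37 °C. Samples centrifuged at 10,000 rpm, 4 °C, 10 min, then filtered. UV read at 232/259 nm against HCl buffer blank; quantified from calibration curves.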

The test system of series [22] is Rattus norvegicus. Put plainly: Antiarthritic activity in Wistar rat assessed as inhibition of FCA-induced inflammatory cell infiltration in subcutaneous tissue of tibio-torsal joint at 6.8 mg/kg, po administered on day 13 post FCA-challenge measured on day 28 by hematoxylin and eosin staining method relative to control. Format: functional, organism-based. Further details: dose 6.8 mg/kg. The gist of the method: as §2

Calls of active or inactive are those of the source. The rule behind the calls is not given here.

The logD is lipophilicity at a set pH, counting ionised and neutral species. A low value points to a more hydrophilic compound. A word on the inhibition in vivo: it is the drop in the measured response relative to a control, in per cent. As to `CC(=O)Oc1cccc2c1C(=O)c1c(OC(C)=O)cc(C(=O)O)cc1C2=O` [DIACEREIN], the pH-dependent lipophilicity (logD) in series [1] stood at 0.46. For the same compound, in the series on Rattus norvegicus [2], the inhibition in vivo at 5 mg/kg turned out to be 56.9%. Besides, in the series on Rattus norvegicus [3], the UI worked out at 6.03. In addition, the result in the series on Rattus norvegicus [4] and in the series with Rattus norvegicus [6] was Active. The inhibition result with Rattus norvegicus [5] was “inactive”.

As for `Cc1ccc(C(C)C)c(O)c1` [THYMOL], the UI with Rattus norvegicus [7] stood at 1.98. In addition, the inhibition in vivo at 2.04 mg/kg in the series with Rattus norvegicus [8] worked out at 9.1%. Further, in the series with Rattus norvegicus [9], the outcome was inactive. Besides, the inhibition entry in the series on Rattus norvegicus [10] was “inactive”. Besides, in the series on Rattus norvegicus [11], the outcome was Active.

The half-life is the time in which the quantity being followed falls by half. `CC(=O)Oc1cccc2c1C(=O)c1c(OC(C)=O)cc(C(=O)Oc3cc(C)ccc3C(C)C)cc1C2=O` had a log distribution coefficient (logD) in [1] of 0.565. In series [12], the Drug metabolism result is recorded as “Active”. For the same compound, in the series on Rattus norvegicus [13], the inhibition result was “inactive”. Moreover, the result in the series with Rattus norvegicus [14] and with Rattus norvegicus [20] was Active. Besides, the inhibition in vivo at 6.8 mg/kg in the series with Rattus norvegicus [15] worked out at 78.9%. The Stability result (in series [16]; in series [18]; in the series with Stomach) was “Stable” in each case. The half-life in [17] came out at 193 min; in series [21], 168 min. In addition, in the series with Rattus norvegicus [19], the UI is on record as 4.17. The inhibition entry in the series with Rattus norvegicus [22] was “Active”.
